# In PubChem BioAssay:
# Active and inactive are the calls of the source.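 How the source made its calls, unless noted: active means NADPH fluorescence slope more negative than the mean of all samples by about 3 SD, 99.7% confidence; inactive means the rest.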
# Experiments:
# [1] = inhibitors of TNFa-induced NFkB p65 translocation, primary screen, imaging, HUVEC, MLSMR starter and 10KST1 sets (AID 438;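 active means inhibition above 20% together with a positive visual image hit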;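 further: compound added about 3h40 before a 20 min TNFalpha stimulation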;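 on inhibition: signal is the nuclear over cytoplasmic p65 intensity ratio per well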); settings: HUVEC TNFa-induced p65 nuclear translocation; cell count: measured here: nuclei count (cytotoxicity indicator), at 2.08 µM; inhibition: at 2 µM, stronger effect = higher value, 0% TNFa-plus-vehicle, 100% no-TNFa wells
# [2] = inhibitors of mutant huntingtin aggregation, primary screen, imaging, exon1htt(103Q)mCFP cells, high-content imaging (AID 483;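 active means visual image review flags a hit and inhibition of aggregation exceeds 20%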;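 further: compound exposure lasted 3 days before fixation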;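 on nuclei count: percent of the per-plate median nuclei count of sample wells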); settings: exon1htt(103Q)mCFP cell line, aggregate imaging, at 2 µM; inhibition of aggregation: stronger effect = higher value; nuclei count: measured here: cell count, toxicity
# [3] = inhibitors of E-selectin induction by TNFa, primary screen, imaging, HUVEC, immunofluorescence, MLSMR starter and 10KST1 sets (AID 487;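 active means visually confirmed hit in the image check and inhibition above 20%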;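 on inhibition: signal is fraction of cell area covered by stained E-selectin grains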;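 on nuclei count: 100% = median nuclei count of all wells on the same plate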); settings: HUVEC TNFalpha-induced E-selectin immunofluorescence imaging, at 2 µM; inhibition: stronger effect = higher value; nuclei count: measured here: cell number, toxicity
# [4] = target: Voltage-gated potassium channel subunit beta-2 (Rattus norvegicus) (UniProt P62483); experiment: KvBeta enzyme negative modulators, primary screen, biochemical, NADPH fluorescence (AID 622;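 active means fluorescence slope higher than the sample average by over 3 SD, cut at about -0.22 in these data, passing the limit was not always enough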;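 further: slope of raw intensity against log time taken from 70 to 1610 s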); settings: recombinant KvBeta, 4-cyanobenzaldehyde reduction, at 10 µM, stronger effect = higher value
# [5] = target: Voltage-gated potassium channel subunit beta-2 (Rattus norvegicus) (UniProt P62483); experiment: KvBeta positive modulators, primary screen, biochemical, NADPH fluorescence (AID 623); settings: Recombinant KvBeta, NADPH fluorescence decrease slope, 10 min; at 10 µM; stronger effect = lower value;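 further: fluorescence intensity change per second fitted from 20 to 320 s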
# [6] = target: Muscarinic acetylcholine receptor M4 (Homo sapiens) (UniProt P08173); experiment: compounds altering M4/GIRK thallium flux, either direction, primary screen, M4 allosteric agonist project, cell-based, HEK293 M4/GIRK, BTC-AM (AID 625;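 active means fluorescence slope after compound addition differing from the mean of all tested samples at 99.7% confidence, mostly higher but some lower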;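 further: thallium influx through GIRK channels coupled to M4 in HEK293 cells with BTC-AM dye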); settings: at 10 µM, actives lie on both sides
# Method in brief: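 assay system = HEK293 cells with M4 receptor and GIRK channels | medium = pH 7.3 thallium assay buffer | doses = 10 µM final, single point | timing = cells overnight at 37 °C, BTC-AM loading 1 h, reads 2 min total | signal = BTC-AM fluorescence, 1 Hz kinetic reads | read-out = post-addition slope, 15–24 s, of baseline-normalized fluorescence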
# [7] = inhibitors of Sendai virus-induced IRF3 signaling, primary screen, TLR/RLR signaling modifier project, cell-based, Sendai virus stimulus, luciferase, 10K MLSCN set (AID 602276;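 active means inhibition at or above 50% at 10 µM; inactive means inhibition below 50%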;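 further: firefly luciferase from ISG56 promoter only with Renilla not read in this screen; 0% = Sendai virus plus DMSO and 100% = medium plus DMSO without virus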); settings: HEK293 RL24 IRF3 luciferase reporter, at 10 µM, stronger effect = higher value
# [8] = inhibitors of poly I:C-induced TLR3 signaling, primary screen, cell-based, poly I:C stimulus, luciferase, 10K MLSCN set (AID 602277;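 active means inhibition of the reporter signal at or above 50%; inactive means inhibition below 50%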); settings: HEK293-TLR3 RL24 IRF3 luciferase reporter, at 10 µM, stronger effect = higher value
# Sequence of Voltage-gated potassium channel subunit beta-2 (Rattus norvegicus) (P62483 whole entry, looked up): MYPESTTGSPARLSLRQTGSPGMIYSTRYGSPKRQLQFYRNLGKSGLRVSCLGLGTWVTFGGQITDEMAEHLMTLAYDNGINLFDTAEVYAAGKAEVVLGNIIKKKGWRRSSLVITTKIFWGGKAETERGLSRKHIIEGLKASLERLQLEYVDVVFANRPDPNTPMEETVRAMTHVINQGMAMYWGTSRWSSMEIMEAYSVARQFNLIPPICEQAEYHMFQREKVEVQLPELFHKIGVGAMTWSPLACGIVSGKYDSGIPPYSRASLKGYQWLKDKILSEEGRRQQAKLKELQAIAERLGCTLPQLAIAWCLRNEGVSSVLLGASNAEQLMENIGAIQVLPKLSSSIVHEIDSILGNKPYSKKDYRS
# Sequence of Muscarinic acetylcholine receptor M4 (Homo sapiens) (P08173 whole entry, looked up): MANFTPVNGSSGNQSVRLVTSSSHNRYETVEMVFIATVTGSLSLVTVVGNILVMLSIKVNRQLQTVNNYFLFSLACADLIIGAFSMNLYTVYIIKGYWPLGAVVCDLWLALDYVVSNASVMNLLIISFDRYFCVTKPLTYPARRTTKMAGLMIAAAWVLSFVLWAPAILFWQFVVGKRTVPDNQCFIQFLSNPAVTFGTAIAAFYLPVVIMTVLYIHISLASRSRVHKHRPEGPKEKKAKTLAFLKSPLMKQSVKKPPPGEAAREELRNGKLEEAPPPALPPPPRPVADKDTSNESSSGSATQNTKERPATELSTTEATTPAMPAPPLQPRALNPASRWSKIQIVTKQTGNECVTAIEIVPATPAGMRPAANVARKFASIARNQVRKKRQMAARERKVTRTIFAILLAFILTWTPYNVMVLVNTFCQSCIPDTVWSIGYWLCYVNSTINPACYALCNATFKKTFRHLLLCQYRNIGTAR
SMILES,cell count [1],inhibition [1],inhibition of aggregation [2],nuclei count [2],inhibition [3],nuclei count [3],fluorescence slope [4],NADPH fluorescence slope [5],fluorescence slope [6],inhibition [7],inhibition [8]
CCOC(=O)N1CCN(C(=O)Nc2ccc3oc(C)nc3c2)CC1,254,4.2% (inactive),20.5% (inactive),84.8%,-238% (inactive),116%,-0.463 (inactive),1.5e-05 (inactive),0.00473 (inactive),5.52% (inactive),-2.82% (inactive)
COc1ccccc1C(=O)N1CCCC(c2nc(-c3cc(OC)c(OC)c(OC)c3)no2)C1 (stereo not drawn),307,0.5% (inactive),-0.4% (inactive),120%,19.1% (inactive),100%,-0.474 (inactive),-3.6e-05 (inactive),0.0058 (inactive),12.4% (inactive),16.1% (inactive)
O=C(Cc1ccc(S(=O)(=O)N2CCCC2)s1)Nc1nc2c(s1)CCCC2,577,22.2% (inactive),25.3% (inactive),94.3%,18.1% (inactive),71.4%,-0.574 (inactive),-5.6e-05 (inactive),0.00565 (inactive),-11% (inactive),-53.9% (inactive)
O=C(Nc1cccc(C(F)(F)F)c1)c1cccnc1N1CCCC1,360,4.5% (inactive),-13% (inactive),105%,-32.4% (inactive),118%,-0.531 (inactive),2.1e-05 (inactive),0.00477 (inactive),16.2% (inactive),28.2% (inactive)
CCc1nc(C)c(-c2ccccc2)c(=O)[nH]1,211,0.8% (inactive),5.5% (inactive),97.2%,-99.3% (inactive),102%,-0.567 (inactive),-7.1e-06 (inactive),0.00452 (inactive),-0.853% (inactive),3.2% (inactive)
O=C(Cn1cccc1)N1CCN(C(c2ccccc2)c2ccccc2)CC1,337,-8.9% (inactive),-11.9% (inactive),110%,-52.8% (inactive),107%,-0.213 (inactive),-1.1e-05 (inactive),0.00614 (inactive),13.3% (inactive),22% (inactive)
Cn1cc(CC(=O)Nc2cccc(C#N)c2)c2ccccc21,414,-0.7% (inactive),23.9% (inactive),83.5%,13.7% (inactive),97.2%,-0.47 (inactive),-1.8e-05 (inactive),0.00535 (inactive),3.88% (inactive),-0.551% (inactive)
COc1ccc(CCn2c(N)c(C#N)c3nc4ccccc4nc32)cc1OC,397,-2.3% (inactive),-8% (inactive),105%,21.9% (inactive),150%,-0.52 (inactive),-5.8e-05 (inactive),0.00433 (inactive),17.3% (inactive),13.6% (inactive)
O=C(O)C1C2CCC(C2)C1C(=O)NCCCn1ccnc1 (stereo not drawn),486,0% (inactive),18.3% (inactive),72.3%,65.4% (active),65.1%,-0.491 (inactive),-8.2e-05 (inactive),0.0041 (inactive),-12.1% (inactive),-16.7% (inactive)
Cc1ccc(-c2nn3c(=O)c(C)nnc3s2)cc1,571,-19.6% (inactive),-0.2% (inactive),98.1%,3.6% (inactive),108%,-0.309 (inactive),-4.6e-06 (inactive),0.0056 (inactive),-12.3% (inactive),-53.9% (inactive)
O=C(Nc1nccs1)c1ccc(Cl)c(S(=O)(=O)N2CCCCC2)c1,355,1.3% (inactive),30.8% (active),109%,-4.7% (inactive),117%,-0.311 (inactive),-3.8e-05 (inactive),0.00573 (inactive),8.7% (inactive),7.95% (inactive)
O=C(COc1ccccc1Cl)N1CCCC1,236,11.7% (inactive),-1.6% (inactive),83.7%,-66.3% (inactive),152%,-0.528 (inactive),2.9e-05 (inactive),0.00495 (inactive),-16% (inactive),-18.4% (inactive)
Cc1cc2oc(=O)cc(CN3CCN(Cc4ccc5c(c4)OCO5)CC3)c2cc1C,362,6.8% (inactive),-15.1% (inactive),99.2%,-0.8% (inactive),108%,-0.536 (inactive),-4.3e-05 (inactive),0.00603 (inactive),5.83% (inactive),27% (inactive)
Cc1nc2ccc(S(=O)(=O)NCC(=O)O)cc2s1,423,5.2% (inactive),-3% (inactive),110%,-56.1% (inactive),118%,-0.45 (inactive),4.8e-05 (inactive),0.00579 (inactive),-1.77% (inactive),13% (inactive)
COc1ccc(Cc2nnc3n2N=C(c2cc4ccccc4o2)CS3)cc1OC,378,-16.3% (inactive),40.2% (active),43.3%,38.3% (inactive),51.6%,-0.346 (inactive),-7.6e-05 (inactive),0.00468 (inactive),11.3% (inactive),26% (inactive)
CSc1ccccc1C(=O)NC1CC2CCC1C2 (stereo not drawn),246,4.5% (inactive),13.1% (inactive),93.5%,15.4% (inactive),91.1%,-0.535 (inactive),-1.1e-05 (inactive),0.00469 (inactive),24.1% (inactive),24.1% (inactive)
COc1cc(C2C(C#N)=C(N)OC3=C2C(=O)CCC3)ccc1OC(=O)N1CCOCC1 (stereo not drawn),503,-34.2% (inactive),-16.1% (inactive),93.7%,-20.8% (inactive),101%,-0.37 (inactive),-7.7e-05 (inactive),0.00858 (inactive),8.74% (inactive),6.55% (inactive)
Nc1c(C2=NCCO2)nnn1Cc1ccccc1,612,4.2% (inactive),19.4% (inactive),79.3%,-130% (inactive),149%,-0.597 (inactive),-4.6e-05 (inactive),0.00414 (inactive),19.1% (inactive),19.1% (inactive)
CCCCNC(=O)OC(C)CNC(=O)Oc1cccc(C)c1 (stereo not drawn),482,7.6% (inactive),13.4% (inactive),92.7%,41.7% (inactive),74.5%,-0.471 (inactive),-2.9e-05 (inactive),0.00498 (inactive),22.3% (inactive),15.6% (inactive)
CC(C)[C@H](NC(=O)OC(C)(C)C)c1nnc(S(=O)(=O)Cc2c(F)cccc2Cl)o1,570,10.7% (inactive),-0.1% (inactive),89.7%,36.5% (inactive),101%,-0.521 (inactive),-0.000188 (inactive),0.00242 (inactive),32.2% (inactive),21.7% (inactive)
Cc1cccc(-n2ncc(C#N)c2N)c1,644,-3% (inactive),11.6% (inactive),97%,-44.1% (inactive),144%,-0.482 (inactive),-2.8e-06 (inactive),0.00451 (inactive),18% (inactive),12.7% (inactive)
Cc1cc(C)cc(NS(=O)(=O)c2ccc3[nH]cc(C(=O)NCc4ccco4)c(=O)c3c2)c1,416,1.5% (inactive),3.8% (inactive),99.9%,-19.7% (inactive),97.7%,-0.57 (inactive),-4.7e-05 (inactive),0.00555 (inactive),39.5% (inactive),49.1% (inactive)
Cc1ccccc1NC(=O)C1Cc2ccccc2C(=O)O1 (stereo not drawn),193,-5.8% (inactive),-4.8% (inactive),76.3%,20.2% (inactive),79.8%,-0.529 (inactive),-3.3e-05 (inactive),0.00563 (inactive),-9.01% (inactive),-31.6% (inactive)
O=C(NCCN1CCOCC1)C1CC(=O)N(c2ccc(F)c(Cl)c2)C1 (stereo not drawn),353,-4.7% (inactive),21.8% (inactive),76.2%,-63.7% (inactive),120%,-0.554 (inactive),-3.9e-05 (inactive),0.00645 (inactive),10.9% (inactive),10.3% (inactive)
C=CCNC(=O)CSc1ccc(Cl)cc1,339,7.4% (inactive),-7.8% (inactive),96%,-99.8% (inactive),101%,-0.448 (inactive),-0.000358 (inactive),0.00478 (inactive),5.55% (inactive),-3.36% (inactive)
COc1ccc(N2CCN(C(=O)CSc3ccccc3N)CC2)cc1,334,-3% (inactive),7.8% (inactive),96.1%,-18.9% (inactive),106%,-0.501 (inactive),-0.00016 (inactive),0.00478 (inactive),4.54% (inactive),22.7% (inactive)
CC(C)(C)OC(=O)N1CC(O)CC1C(=O)OCC(=O)c1ccc(Cl)cc1 (stereo not drawn),445,-7.4% (inactive),22.1% (inactive),105%,-22.9% (inactive),103%,-0.316 (inactive),-6e-05 (inactive),0.00558 (inactive),8.08% (inactive),19.4% (inactive)
COc1ccc(/C(O)=C2/C(=O)C(=O)N(Cc3cccnc3)C2c2ccncc2)cc1F (stereo not drawn),574,-7.6% (inactive),-2.8% (inactive),106%,-3.5% (inactive),117%,-0.574 (inactive),-8.3e-05 (inactive),0.00672 (inactive),8.93% (inactive),16.5% (inactive)
